Measurements from ChEMBL document CHEMBL3792341, “Substituted quinazolinones as kinase inhibitors endowed with anti-fibrotic properties” (Eur J Med Chem, 2016).
Calls of active or inactive are those of the source. The calls are words filed in the database; no cut-off is given here.

What was measured:
[1] = target: Platelet-derived growth factor receptor beta (Homo sapiens) (UniProt P09619); assay: Inhibition of human PDGFR-beta at 1 uM measured after 20 mins at 30 degC by liquid scintillation counting method in presence of [gamma-32P]-ATP
Sequence of Platelet-derived growth factor receptor beta (Homo sapiens) (P09619 whole entry): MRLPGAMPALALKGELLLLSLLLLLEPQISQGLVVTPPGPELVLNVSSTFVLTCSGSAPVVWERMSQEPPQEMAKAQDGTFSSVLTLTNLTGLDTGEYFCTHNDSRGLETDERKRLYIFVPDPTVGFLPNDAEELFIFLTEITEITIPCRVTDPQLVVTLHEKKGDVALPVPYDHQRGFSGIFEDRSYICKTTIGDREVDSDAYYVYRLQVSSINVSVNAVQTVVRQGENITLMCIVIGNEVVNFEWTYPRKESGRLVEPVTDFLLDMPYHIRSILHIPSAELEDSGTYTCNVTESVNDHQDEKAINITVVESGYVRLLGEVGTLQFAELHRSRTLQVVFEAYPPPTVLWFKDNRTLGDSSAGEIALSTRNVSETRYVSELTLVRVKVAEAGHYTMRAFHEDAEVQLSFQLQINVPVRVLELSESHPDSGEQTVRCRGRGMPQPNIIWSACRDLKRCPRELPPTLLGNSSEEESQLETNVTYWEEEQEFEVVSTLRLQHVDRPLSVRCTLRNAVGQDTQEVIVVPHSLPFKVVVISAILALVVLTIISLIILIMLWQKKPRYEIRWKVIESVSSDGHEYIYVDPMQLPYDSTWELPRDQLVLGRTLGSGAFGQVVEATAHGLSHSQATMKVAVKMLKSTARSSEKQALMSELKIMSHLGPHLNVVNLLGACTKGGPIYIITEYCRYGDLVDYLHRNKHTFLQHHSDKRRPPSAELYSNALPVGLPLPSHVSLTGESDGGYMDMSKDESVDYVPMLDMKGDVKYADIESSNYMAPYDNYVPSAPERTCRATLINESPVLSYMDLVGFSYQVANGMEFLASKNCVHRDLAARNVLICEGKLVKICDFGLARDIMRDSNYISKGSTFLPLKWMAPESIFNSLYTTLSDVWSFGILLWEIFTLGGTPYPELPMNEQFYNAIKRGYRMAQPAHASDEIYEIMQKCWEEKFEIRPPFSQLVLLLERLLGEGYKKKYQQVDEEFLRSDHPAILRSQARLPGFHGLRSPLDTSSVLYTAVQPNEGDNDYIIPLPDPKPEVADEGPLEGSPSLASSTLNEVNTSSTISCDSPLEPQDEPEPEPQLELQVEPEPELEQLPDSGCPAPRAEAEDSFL

[2] = Cytotoxicity against crohn's disease patient isolated ISEMF assessed as cell viability at 1 uM after 72 hrs by MTT assay; conditions: human
How it was run: (§1)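 MTT viability in primary human HSCs or ISEMFs seeded at 2 × 10³ cells/well. Cells were exposed to compound for 72 h, then to MTT 0.50 mg/ml for 4 h. Viability is expressed as % of the respective untreated cells. Triplicate per isolated cell batch.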

[3] = Cytotoxicity against healthy human ISEMF assessed as cell viability at 1 uM after 72 hrs by MTT assay; how it was run: as §1
[4] = target: Fibroblast growth factor receptor 1 (Homo sapiens) (UniProt P11362); assay: Inhibition of human FGFR1 using myelin basic protein as substrate at 1 uM measured after 20 mins at 30 degC by liquid scintillation counting method in presence of [gamma-32P]-ATP
Sequence of Fibroblast growth factor receptor 1 (Homo sapiens) (P11362 22-822 limits assumed): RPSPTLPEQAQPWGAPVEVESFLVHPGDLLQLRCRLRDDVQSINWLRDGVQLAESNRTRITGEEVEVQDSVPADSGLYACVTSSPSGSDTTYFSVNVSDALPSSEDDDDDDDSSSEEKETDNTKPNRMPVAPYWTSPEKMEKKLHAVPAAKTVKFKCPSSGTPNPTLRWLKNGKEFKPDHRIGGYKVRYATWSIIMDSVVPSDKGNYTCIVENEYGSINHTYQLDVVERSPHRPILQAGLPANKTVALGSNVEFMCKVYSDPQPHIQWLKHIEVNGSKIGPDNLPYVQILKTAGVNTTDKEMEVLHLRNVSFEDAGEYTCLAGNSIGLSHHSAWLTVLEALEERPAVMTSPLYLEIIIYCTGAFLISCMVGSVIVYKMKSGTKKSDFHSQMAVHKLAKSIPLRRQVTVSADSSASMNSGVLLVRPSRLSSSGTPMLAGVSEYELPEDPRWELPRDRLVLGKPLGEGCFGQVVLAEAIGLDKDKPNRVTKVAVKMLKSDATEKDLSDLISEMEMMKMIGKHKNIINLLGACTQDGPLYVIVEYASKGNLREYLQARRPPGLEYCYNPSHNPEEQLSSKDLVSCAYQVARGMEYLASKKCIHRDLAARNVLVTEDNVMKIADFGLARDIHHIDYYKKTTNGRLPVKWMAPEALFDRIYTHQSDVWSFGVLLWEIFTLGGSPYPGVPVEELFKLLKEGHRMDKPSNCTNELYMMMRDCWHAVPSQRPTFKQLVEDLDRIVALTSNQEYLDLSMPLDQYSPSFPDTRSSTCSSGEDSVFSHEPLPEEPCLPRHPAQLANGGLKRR

[5] = Reduction of COL1A1 mRNA expression in crohn's disease patient isolated ISEMF at 1 uM by RT-PCR analysis; type: functional; conditions: Homo sapiens
How it was run: (§2)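 HSCs or ISEMFs were treated with compound for 24 h. Total RNA was extracted and DNase I-treated, then used for quantitative PCR of the target transcript. Values were normalized to 18S rRNA and relative change was calculated by the ΔΔCT method. Triplicate per isolated cell batch.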

Homo sapiens [6] = species: Homo sapiens; assay: Inhibition of human PI3K using phosphatidylinositol 4,5-diphosphate as substrate at 1 uM measured after 20 mins at 30 degC by liquid scintillation counting method in presence of [gamma-32P]-ATP
[7] = Cytotoxicity against human HSC cells assessed as cell viability at 1 uM after 72 hrs by MTT assay; type: cell-based; how it was run: as §1
[8] = Reduction of COL1A1 mRNA expression in healthy human ISEMF at 1 uM by RT-PCR analysis; type: functional; how it was run: as §2
[9] = target: T1, MAP kinase p38 (Homo sapiens) (UniProt O15264+Q15759+Q16539+P53778); assay: Inhibition of p38 MAPK phosphorylation in human HSC cells at 1 uM after 4 hrs by western blotting analysis; type: cell-based
How it was run: (§3)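 Primary human cells were treated with compound for 4 h. Lysates were made in RIPA buffer with phosphatase and protease inhibitors and cleared by centrifugation. Proteins were run on 10% SDS-PAGE and blotted to nitrocellulose. Blots were probed for phospho-p38 MAPK with an HRP secondary and ECL detection, then reprobed for total p38 MAPK as loading control. Duplicate experiments.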

[10] = target: T1, MAP kinase p38 (Homo sapiens); assay: Inhibition of p38 MAPK phosphorylation in crohn's disease patient isolated ISEMF at 1 uM after 4 hrs by western blotting analysis; how it was run: as §3
[11] = target: Serine/threonine-protein kinase mTOR (Homo sapiens) (UniProt P42345); assay: Inhibition of human mTOR using PHAS-1 as substrate at 1 uM measured after 20 mins at 30 degC by liquid scintillation counting method in presence of [gamma-32P]-ATP
[12] = target: Vascular endothelial growth factor receptor 2 (Homo sapiens) (UniProt P35968); assay: Inhibition of human KDR using […] as substrate at 1 uM measured after 20 mins at 30 degC by liquid scintillation counting method in presence of [gamma-32P]-ATP
Sequence of Vascular endothelial growth factor receptor 2 (Homo sapiens) (P35968 whole entry): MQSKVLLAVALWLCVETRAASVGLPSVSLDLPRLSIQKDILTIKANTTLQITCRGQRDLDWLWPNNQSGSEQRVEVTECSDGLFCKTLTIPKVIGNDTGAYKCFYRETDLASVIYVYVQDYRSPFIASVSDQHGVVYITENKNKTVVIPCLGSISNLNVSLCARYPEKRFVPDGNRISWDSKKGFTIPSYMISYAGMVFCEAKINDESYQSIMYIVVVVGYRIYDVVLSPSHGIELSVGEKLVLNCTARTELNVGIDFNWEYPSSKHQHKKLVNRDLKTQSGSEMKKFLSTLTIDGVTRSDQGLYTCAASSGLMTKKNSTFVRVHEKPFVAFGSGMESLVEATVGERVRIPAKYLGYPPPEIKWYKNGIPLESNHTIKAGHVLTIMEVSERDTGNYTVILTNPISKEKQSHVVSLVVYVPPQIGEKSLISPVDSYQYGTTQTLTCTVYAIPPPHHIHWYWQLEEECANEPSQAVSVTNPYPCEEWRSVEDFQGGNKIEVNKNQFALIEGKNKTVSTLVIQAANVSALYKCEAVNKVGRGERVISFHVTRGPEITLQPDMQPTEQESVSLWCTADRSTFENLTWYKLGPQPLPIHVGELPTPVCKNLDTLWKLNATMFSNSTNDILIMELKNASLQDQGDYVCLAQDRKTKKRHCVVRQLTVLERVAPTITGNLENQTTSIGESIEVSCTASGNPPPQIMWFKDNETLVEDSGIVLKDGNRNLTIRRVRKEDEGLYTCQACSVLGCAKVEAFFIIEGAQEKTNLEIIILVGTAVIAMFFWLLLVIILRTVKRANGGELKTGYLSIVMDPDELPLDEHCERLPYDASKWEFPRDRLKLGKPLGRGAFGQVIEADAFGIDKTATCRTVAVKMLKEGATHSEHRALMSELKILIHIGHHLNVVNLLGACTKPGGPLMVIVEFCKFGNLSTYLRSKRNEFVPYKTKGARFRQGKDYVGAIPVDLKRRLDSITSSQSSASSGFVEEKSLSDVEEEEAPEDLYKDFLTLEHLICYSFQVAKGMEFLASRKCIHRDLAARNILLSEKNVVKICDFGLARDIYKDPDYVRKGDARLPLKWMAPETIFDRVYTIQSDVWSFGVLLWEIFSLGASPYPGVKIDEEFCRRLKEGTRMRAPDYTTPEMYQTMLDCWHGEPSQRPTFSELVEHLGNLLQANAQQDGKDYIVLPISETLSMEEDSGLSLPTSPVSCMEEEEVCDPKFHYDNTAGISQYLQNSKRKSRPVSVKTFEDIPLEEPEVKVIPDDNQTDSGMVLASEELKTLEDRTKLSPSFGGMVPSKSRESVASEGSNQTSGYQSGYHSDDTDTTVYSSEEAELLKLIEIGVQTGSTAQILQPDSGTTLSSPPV

[13] = target: Tyrosine-protein kinase ABL1 (Homo sapiens) (UniProt P00519); assay: Inhibition of human Abl1 using myelin basic protein as substrate at 1 uM measured after 20 mins at 30 degC by liquid scintillation counting method in presence of [gamma-32P]-ATP
Sequence of Tyrosine-protein kinase ABL1 (Homo sapiens) (P00519 whole entry): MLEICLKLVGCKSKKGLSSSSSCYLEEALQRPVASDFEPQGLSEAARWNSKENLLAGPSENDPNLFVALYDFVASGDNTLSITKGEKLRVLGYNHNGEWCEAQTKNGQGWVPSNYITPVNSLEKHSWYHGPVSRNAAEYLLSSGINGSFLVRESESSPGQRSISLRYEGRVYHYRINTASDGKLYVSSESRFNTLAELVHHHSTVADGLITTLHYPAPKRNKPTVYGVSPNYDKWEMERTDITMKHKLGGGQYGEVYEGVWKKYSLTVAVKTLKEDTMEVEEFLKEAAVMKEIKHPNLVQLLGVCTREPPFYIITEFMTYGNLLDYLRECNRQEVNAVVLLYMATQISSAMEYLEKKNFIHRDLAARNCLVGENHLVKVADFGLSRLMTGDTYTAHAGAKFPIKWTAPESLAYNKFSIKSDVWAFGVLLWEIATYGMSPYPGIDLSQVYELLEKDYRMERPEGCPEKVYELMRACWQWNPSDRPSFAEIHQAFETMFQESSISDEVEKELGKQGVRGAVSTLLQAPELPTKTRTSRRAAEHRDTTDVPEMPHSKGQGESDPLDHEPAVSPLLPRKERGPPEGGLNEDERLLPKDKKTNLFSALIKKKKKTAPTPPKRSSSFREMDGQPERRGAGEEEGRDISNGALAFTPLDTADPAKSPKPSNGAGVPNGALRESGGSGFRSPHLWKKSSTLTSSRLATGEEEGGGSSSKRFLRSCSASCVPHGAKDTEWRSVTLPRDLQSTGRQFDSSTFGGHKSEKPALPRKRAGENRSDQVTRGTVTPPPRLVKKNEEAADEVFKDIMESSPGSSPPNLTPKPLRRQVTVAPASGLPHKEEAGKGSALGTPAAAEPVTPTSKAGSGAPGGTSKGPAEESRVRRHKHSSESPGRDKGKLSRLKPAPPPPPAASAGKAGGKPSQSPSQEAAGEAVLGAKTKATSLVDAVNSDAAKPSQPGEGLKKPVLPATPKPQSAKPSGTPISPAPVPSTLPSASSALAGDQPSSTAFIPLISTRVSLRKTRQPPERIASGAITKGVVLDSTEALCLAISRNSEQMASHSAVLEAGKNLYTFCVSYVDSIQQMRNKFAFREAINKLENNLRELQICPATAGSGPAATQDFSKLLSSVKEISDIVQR

[14] = Reduction of COL1A1 mRNA expression in healthy human HSC cells at 1 uM by RT-PCR analysis; type: functional, cell-based; how it was run: as §2
[15] = target: Proto-oncogene tyrosine-protein kinase Src (Homo sapiens) (UniProt P12931); assay: Inhibition of human Src using myelin basic protein as substrate at 1 uM measured after 20 mins at 30 degC by liquid scintillation counting method in presence of [gamma-32P]-ATP
Sequence of Proto-oncogene tyrosine-protein kinase Src (Homo sapiens) (P12931 2-536 limits assumed): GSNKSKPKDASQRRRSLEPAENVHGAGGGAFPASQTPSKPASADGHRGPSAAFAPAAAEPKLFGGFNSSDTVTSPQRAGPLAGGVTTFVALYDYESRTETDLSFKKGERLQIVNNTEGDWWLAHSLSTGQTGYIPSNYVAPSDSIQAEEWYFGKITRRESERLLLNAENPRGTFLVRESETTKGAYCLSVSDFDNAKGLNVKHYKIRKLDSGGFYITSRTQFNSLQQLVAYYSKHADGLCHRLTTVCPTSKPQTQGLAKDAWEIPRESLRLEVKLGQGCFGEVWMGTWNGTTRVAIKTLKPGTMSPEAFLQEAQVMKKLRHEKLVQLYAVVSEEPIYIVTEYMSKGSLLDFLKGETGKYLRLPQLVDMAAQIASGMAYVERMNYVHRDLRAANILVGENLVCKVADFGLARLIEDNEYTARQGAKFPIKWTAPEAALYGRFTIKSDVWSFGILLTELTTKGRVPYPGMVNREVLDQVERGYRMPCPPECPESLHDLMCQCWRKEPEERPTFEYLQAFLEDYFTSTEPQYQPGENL

[16] = Reduction of TIMP1 mRNA expression in healthy human ISEMF at 1 uM by RT-PCR analysis; type: functional; how it was run: as §2
[17] = Reduction of TIMP1 mRNA expression in human HSC cells at 1 uM by RT-PCR analysis; type: functional, cell-based; how it was run: as §2
[18] = Reduction of FN1 mRNA expression in crohn's disease patient isolated ISEMF at 1 uM by RT-PCR analysis; type: functional; conditions: Homo sapiens; how it was run: as §2
[19] = Reduction of TIMP1 mRNA expression in crohn's disease patient isolated ISEMF at 1 uM by RT-PCR analysis; type: functional; conditions: Homo sapiens; how it was run: as §2
[20] = Reduction of FN1 mRNA expression in human HSC cells at 1 uM by RT-PCR analysis; type: functional, cell-based; how it was run: as §2
[21] = Reduction of FN1 mRNA expression in healthy human ISEMF at 1 uM by RT-PCR analysis; type: functional; how it was run: as §2
Homo sapiens [22] = species: Homo sapiens; assay: Antiproliferative activity against VEGF induced crohn's disease patient isolated ISEMF at 1 uM after 72 hrs by carboxyfluorescein diacetate succinimidyl ester dye-based FACS flow cytometric method; type: functional
How it was run: (§4)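 Primary human HSCs (from collagenase/pronase digests of non-pathological liver, Percoll gradient) or ISEMFs (from collagenase-digested gut biopsies, CD90-checked) were CFSE-loaded for 10 min at 37 °C in PBS with 0.1% BSA. Loading was quenched with 5 volumes of ice-cold medium. After 16 h, cells were washed and given compound plus 1 ng/ml VEGF for 72 h. Read-out was dye partitioning by flow cytometry, as % CFSE-positive cells. Duplicate per cell batch; mean ± SE.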

HSC = assay: Antiproliferative activity against VEGF induced human HSC cells at 1 uM after 72 hrs by carboxyfluorescein diacetate succinimidyl ester dye-based FACS flow cytometric method; type: functional, cell-based; how it was run: as §4
Homo sapiens [23] = species: Homo sapiens; assay: Antiproliferative activity against VEGF induced healthy human ISEMF at 1 uM after 72 hrs by carboxyfluorescein diacetate succinimidyl ester dye-based FACS flow cytometric method; type: functional; how it was run: as §4

| inhibition [1] | inhibition [4] | inhibition (Homo sapiens [6]) | inhibition [11] | inhibition [12] | inhibition [13] | inhibition [15] | Structure (SMILES) | Activity [2] | Activity [3] | Activity [5] | Activity [7] | Activity [8] | Activity [14] | Activity [16] | Activity [17] | Activity [18] | Activity [19] | Activity [20] | Activity [21] | other results |
| --- | --- | --- | --- | --- | --- | --- | --- | --- | --- | --- | --- | --- | --- | --- | --- | --- | --- | --- | --- | --- |
| 4% | 18% | 35% | 2% | 36% | 0% | 0% | O=C(Cn1cnc2cc3c(cc2c1=O)OCCO3)c1cccc(Br)c1 | Non-toxic | Non-toxic | Active | Non-toxic | Active | Active |  |  |  |  |  |  | inhibition [9]: Active; inhibition [10]: Active |
| 0% | 5% | 0% | 1% | 26% | 1% | 0% | O=c1c2cc3c(cc2ncn1CC(O)c1cccc(Cl)c1)OCCO3 (stereo not drawn) | Non-toxic | Non-toxic | inactive | Non-toxic | inactive | inactive | inactive | inactive | inactive | inactive | inactive | inactive |  |
| 72% | 31% | 18% | 49% |  | 25% | 16% | Clc1ccc(Nc2nnc(Cc3ccncc3)c3ccccc23)cc1 [VATALANIB] | Toxic | Toxic | Active | Toxic | Active | Active | inactive | Active | Active | Active | Active | inactive |  |
| 1% | 18% | 17% | 23% | 35% | 0% | 0% | O=C(Cn1cnc2cc3c(cc2c1=O)OCCO3)c1ccc(Br)cc1 | Non-toxic | Non-toxic | Active | Non-toxic | Active | Active |  |  |  |  |  |  |  |
| 1% | 7% | 0% | 17% | 53% | 0% | 4% | COc1cc2ncn(CC(=O)c3ccc(Br)cc3)c(=O)c2cc1OC | Non-toxic | Non-toxic |  | Non-toxic |  |  | inactive | Active | Active | Active | Active | inactive |  |
| 22% | 11% | 15% | 18% | 31% | 0% | 0% | COc1cc2ncn(Cc3cccc(Br)c3)c(=O)c2cc1OC | Non-toxic | Non-toxic | inactive | Non-toxic | inactive | inactive | inactive | inactive | inactive | inactive | inactive | inactive |  |
| 4% | 6% | 0% | 10% | 25% | 4% | 0% | O=c1c2cc3c(cc2ncn1Cc1ccc(-c2ccccc2)cc1)OCO3 |  |  |  |  |  |  |  |  |  |  |  |  |  |
| 1% | 1% | 0% | 13% | 12% | 0% | 0% | O=c1c2cc3c(cc2ncn1Cc1ccc(Br)cc1)OCCO3 |  |  |  |  |  |  |  |  |  |  |  |  |  |
| 0% | 8% | 0% | 0% | 35% | 0% | 0% | O=c1c2cc3c(cc2ncn1Cc1cccc(-c2ccccc2)c1)OCO3 | Non-toxic | Non-toxic | Active | Non-toxic | Active | Active |  |  |  |  |  |  |  |
| 45% | 1% | 7% | 17% | 27% | 0% | 0% | O=c1c2cc3c(cc2ncn1Cc1ccc(Br)cc1)OCO3 | Non-toxic | Non-toxic | inactive | Non-toxic | inactive | inactive | inactive | inactive | inactive | inactive | inactive | inactive | Activity (Homo sapiens [22]): Active; Activity (HSC): Active; Activity (Homo sapiens [23]): Active |
| 0% | 7% | 28% | 28% | 12% | 0% | 0% | O=c1c2cc3c(cc2ncn1Cc1cccc(Br)c1)OCCO3 |  |  |  |  |  |  |  |  |  |  |  |  |  |
| 0% | 14% | 0% | 25% | 25% | 0% | 0% | COc1cc2ncn(Cc3ccc(Br)cc3)c(=O)c2cc1OC |  |  |  |  |  |  |  |  |  |  |  |  |  |
| 4% | 13% | 21% | 34% | 33% | 0% | 0% | COc1cc2ncn(Cc3cccc(-c4ccccc4)c3)c(=O)c2cc1OC |  |  |  |  |  |  |  |  |  |  |  |  |  |
| 13% | 10% | 25% | 37% | 45% | 0% | 5% | O=c1c2cc3c(cc2ncn1Cc1ccc(-c2ccccc2)cc1)OCCO3 | Non-toxic | Non-toxic | Active | Non-toxic | Active | Active |  |  |  |  |  |  |  |
